Where two headings read alike, the source gives them in different places. Marks after values point to notes of the source that are not given here. Residues, ends and D or L forms follow the SMILES beside them.
Assays:
[1] = for Cmax: 20-min i.v. infusion, n=12, estimate (SE); for AUCτ / λz: i.v. infusion, n=12, pooled
[2] = Single-dose i.v. pharmacokinetics in mice; assay type: in vivo, CD-1 mice; details: 5 mg/kg single i.v. bolus, n=4/time point
In short: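 Male and female CD-1 mice received a single 5 mg/kg i.v. bolus into the lateral tail vein, with 2/sex per time point. EDTA blood was taken by terminal cardiac puncture at 0.25, 1, 2, 4, 8 and 24 h; plasma was stored at −80°C. Sparse-sampling NCA used nominal times, linear-up/log-down AUC, and excluded values below LLOQ.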

[3] = Serum biochemistry of cynomolgus monkeys at the end of treatment; assay type: in vivo; details: female, median (IQR)
In short: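 GLP 10-day study in male and female cynomolgus monkeys (n = 3-5/sex/group) dosed once daily with 0 (placebo), 5, 10 or 15 mg/kg test compound by i.v. infusion over 60 ± 5 min. Hematology, serum chemistry and coagulation were taken at end of treatment and reported as median (IQR). Dose groups were compared by Kruskal-Wallis with Dunn's multiple comparison test.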

Which results are given for CC[C@H](C)[C@@H]1NC(=O)[C@@H]2CSSC[C@H](NC(=O)[C@H](CCCNC(=N)N)NC(=O)[C@@H]3CSSC[C@H](NC1=O)C(=O)N[C@@H]([C@@H](C)O)C(=O)N[C@@H](CCCNC(=N)N)C(=O)NCC(=O)N[C@@H](Cc1ccccc1)C(=O)N3)C(=O)N[C@@H](CC(C)C)C(=O)N[C@H]1CSSC[C@H](NC(=O)[C@H](C(C)C)NC(=O)CNC(=O)[C@H](CCCNC(=N)N)NC(=O)[C@H](CCCNC(=N)N)NC1=O)C(=O)N[C@@H](CCCNC(=N)N)C(=O)N2 [RTD-1, Rhesus theta (θ) defensin-1] (HELM PEPTIDE1{G.F.C.R.C.L.C.R.R.G.V.C.R.C.I.C.T.R}$PEPTIDE1,PEPTIDE1,3:R3-16:R3|PEPTIDE1,PEPTIDE1,5:R3-14:R3|PEPTIDE1,PEPTIDE1,7:R3-12:R3|PEPTIDE1,PEPTIDE1,1:R1-18:R2$$$V2.0)?
Cmax ([1]; 5 mg/kg Day 1): 7,468 (1,202)^b ng/mL; AUCτ ([1]; 5 mg/kg Day 1): 14,956 ng · h/mL; λz ([1]; 5 mg/kg Day 1): 0.056 h⁻¹; AUCτ ([1]; 5 mg/kg Day 7): 12,468 ng · h/mL; λz ([1]; 5 mg/kg Day 7): 0.104 h⁻¹; AUCτ on day 7 lower than AUC0-∞ on day 1 ([1]; 5 mg/kg/day): 22%; Cmax ([1]; 10 mg/kg Day 1): 27,533 (1,419)* ng/mL; AUCτ ([1]; 10 mg/kg Day 1): 41,669 ng · h/mL; λz ([1]; 10 mg/kg Day 1): 0.148 h⁻¹; λz ([1]; 10 mg/kg Day 7): 0.133 h⁻¹; AUCτ on day 7 lower than AUC0-∞ on day 1 ([1]; 10 mg/kg/day): 19%; Cmax ([1]; 20 mg/kg Day 1): 35,400 (5,350)# ng/mL; λz ([1]; 20 mg/kg Day 1): 0.221 h⁻¹; plasma levels during the recovery period (day 25) ([1]; all rats except one female at 10 mg/kg): undetectable; increase in AUC0-∞ from 5 mg/kg to 20 mg/kg ([1]; single ascending dose): 8 fold; AUC0-∞ ([2]; pooled NCA): 12,497 ng · h/mL; AUCτ ([2]; pooled NCA): 12,282 ng · h/mL; CL ([2]; pooled NCA): 6.67 mL/min/kg; MRT ([2]; pooled NCA): 2.62 h; λz ([2]; pooled NCA): 0.114 h⁻¹; Cmax ([2]; pooled, estimate (SE)): 8,919 (1,088)^b ng/mL; A/G ([3]; 5 mg/kg/day): 1.7 (0.2); ALP ([3]; 5 mg/kg/day): 576.0 (132.0) U/L; ALT ([3]; 5 mg/kg/day): 112.0 (50.0) U/L; AST ([3]; 5 mg/kg/day): 69.0 (22.0) U/L; Albumin ([3]; 5 mg/kg/day): 4.5 (0.5) g/dL; CK ([3]; 5 mg/kg/day): 301.0 (38.0) U/L; Calcium ([3]; 5 mg/kg/day): 10.0 (0.4) mg/dL; Chloride ([3]; 5 mg/kg/day): 107.0 (1.5) mmol/L; Cholesterol ([3]; 5 mg/kg/day): 104.0 (17.5) mg/dL; Creatinine ([3]; 5 mg/kg/day): 0.5 (0.1) mg/dL; GGT ([3]; 5 mg/kg/day): 92.0 (14.0) U/L; Globulin ([3]; 5 mg/kg/day): 2.7 (0.4) g/dL; Glucose ([3]; 5 mg/kg/day): 60.0 (7.5) mg/dL; Phos ([3]; 5 mg/kg/day): 5.7 (0.2) mg/dL; Potassium ([3]; 5 mg/kg/day): 4.9 (0.6) mmol/L; Sodium ([3]; 5 mg/kg/day): 146.0 (0.0) mmol/L; T-Bil ([3]; 5 mg/kg/day): 0.2 (0.0) mg/dL; TP ([3]; 5 mg/kg/day): 7.6 (0.7) g/dL; Triglycerides ([3]; 5 mg/kg/day): 49.0 (8.5) mg/dL; Urea N ([3]; 5 mg/kg/day): 15.0 (4.0) mg/dL; A/G ([3]; 10 mg/kg/day): 1.6 (0.2); ALP ([3]; 10 mg/kg/day): 915.0 (64.0) U/L; ALT ([3]; 10 mg/kg/day): 126.0 (87.5) U/L; AST ([3]; 10 mg/kg/day): 104.0 (16.0) U/L; Albumin ([3]; 10 mg/kg/day): 4.3 (0.1) g/dL; CK ([3]; 10 mg/kg/day): 1,102.0 (1,584.0) U/L; Calcium ([3]; 10 mg/kg/day): 10.0 (0.1) mg/dL; Chloride ([3]; 10 mg/kg/day): 109.0 (2.0) mmol/L; Cholesterol ([3]; 10 mg/kg/day): 91.0 (10.5) mg/dL; Creatinine ([3]; 10 mg/kg/day): 0.6 (0.1) mg/dL; GGT ([3]; 10 mg/kg/day): 88.0 (7.0) U/L; Globulin ([3]; 10 mg/kg/day): 2.7 (0.4) g/dL; Glucose ([3]; 10 mg/kg/day): 59.0 (6.5) mg/dL; Phos ([3]; 10 mg/kg/day): 5.3 (0.6) mg/dL; Potassium ([3]; 10 mg/kg/day): 5.1 (0.9) mmol/L; Sodium ([3]; 10 mg/kg/day): 146.0 (3.0) mmol/L; T-Bil ([3]; 10 mg/kg/day): 0.2 (0.1) mg/dL; TP ([3]; 10 mg/kg/day): 7.0 (0.3) g/dL; Triglycerides ([3]; 10 mg/kg/day): 49.0 (1.5) mg/dL; Urea N ([3]; 10 mg/kg/day): 16.0 (4.5) mg/dL; A/G ([3]; 15 mg/kg/day): 1.5 (0.0); ALP ([3]; 15 mg/kg/day): 943.0 (411.0) U/L; ALT ([3]; 15 mg/kg/day): 92.0 (36.0) U/L; AST ([3]; 15 mg/kg/day): 95.0 (45.0) U/L; Albumin ([3]; 15 mg/kg/day): 4.3 (0.6) g/dL; CK ([3]; 15 mg/kg/day): 891.0 (603.0) U/L; Calcium ([3]; 15 mg/kg/day): 10.2 (0.4) mg/dL; Chloride ([3]; 15 mg/kg/day): 111.0 (1.0) mmol/L; Cholesterol ([3]; 15 mg/kg/day): 94.0 (13.0) mg/dL; Creatinine ([3]; 15 mg/kg/day): 0.7 (0.1) mg/dL; GGT ([3]; 15 mg/kg/day): 99.0 (37.0) U/L; Globulin ([3]; 15 mg/kg/day): 2.8 (0.1) g/dL; Glucose ([3]; 15 mg/kg/day): 78.0 (18.0)^c mg/dL; Phos ([3]; 15 mg/kg/day): 5.3 (0.3)^c mg/dL; Potassium ([3]; 15 mg/kg/day): 6.0 (1.0) mmol/L; Sodium ([3]; 15 mg/kg/day): 146.0 (4.0) mmol/L; T-Bil ([3]; 15 mg/kg/day): 0.2 (0.2) mg/dL; TP ([3]; 15 mg/kg/day): 7.1 (0.8) g/dL
